In ChEMBL document CHEMBL1140227, “Histone deacetylase inhibitors through click chemistry” (J Med Chem, 2008):

How the values were obtained:
Assay type in all cases: functional
HCC 2998 = assay: Growth inhibition of human HCC2998 cells at 10 uM relative to control; conditions: values are per cent of control
Method in brief: (§1)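 Single-dose preliminary screen in the NCI human cancer cell line panel, run by the NIH. Percent inhibition of cell line growth was calculated by comparison with untreated samples.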

SF-539 = assay: Growth inhibition of human SF539 cells at 10 uM relative to control; conditions: values are per cent of control; method in brief: as §1
CAKI-1 = assay: Growth inhibition of human Caki1 cells at 10 uM relative to control; conditions: values are per cent of control; method in brief: as §1
IGROV-1 = assay: Growth inhibition of human IGROV1 cells at 10 uM relative to control; conditions: values are per cent of control; method in brief: as §1
SK-OV-3 = assay: Growth inhibition of human SKOV3 cells at 10 uM relative to control; conditions: values are per cent of control; method in brief: as §1
T47D = assay: Growth inhibition of human T47D cells at 10 uM relative to control; conditions: values are per cent of control
Method in brief: (§2)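 Single-dose NCI human tumour cell line screen, run by the NIH. Percent inhibition of cell line growth was calculated by comparison with untreated samples.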

SN12C = assay: Growth inhibition of human SN12C cells at 10 uM relative to control; conditions: values are per cent of control; method in brief: as §1
SK-MEL-2 = assay: Growth inhibition of human SK-MEL-2 cells at 10 uM relative to control; conditions: values are per cent of control; method in brief: as §1
BT-549 = assay: Growth inhibition of human BT549 cells at 10 uM relative to control; conditions: values are per cent of control; method in brief: as §1
K562 = assay: Growth inhibition of human K562 cells at 10 uM relative to control; conditions: values are per cent of control; method in brief: as §1
OVCAR-3 = assay: Growth inhibition of human OVCAR-3 cells at 10 uM relative to control; conditions: values are per cent of control; method in brief: as §1
MOLT-4 = assay: Growth inhibition of human MOLT4 cells at 10 uM relative to control; conditions: values are per cent of control; method in brief: as §1
TK-10 = assay: Growth inhibition of human TK10 cells at 10 uM relative to control; conditions: values are per cent of control; method in brief: as §2
EKVX = assay: Growth inhibition of human EKVX cells at 10 uM relative to control; conditions: values are per cent of control; method in brief: as §1
OVCAR-5 = assay: Growth inhibition of human OVCAR5 cells at 10 uM relative to control; conditions: values are per cent of control; method in brief: as §1
LOX IMVI = assay: Growth inhibition of human LOXIMVI cells at 10 uM relative to control; conditions: values are per cent of control; method in brief: as §1
MDA-MB-468 = assay: Growth inhibition of human MDA-MB-468 cells at 10 uM relative to control; conditions: values are per cent of control; method in brief: as §1
NCI-H322M = assay: Growth inhibition of human NCI-H322M cells at 10 uM relative to control; conditions: values are per cent of control; method in brief: as §1
HCT-116 = assay: Growth inhibition of human HCT116 cells at 10 uM relative to control; conditions: values are per cent of control; method in brief: as §1
HT-29 = assay: Growth inhibition of human HT-29 cells at 10 uM relative to control; conditions: values are per cent of control; method in brief: as §1
SNB-75 = assay: Growth inhibition of human SNB75 cells at 10 uM relative to control; conditions: values are per cent of control; method in brief: as §2
DU-145 = assay: Growth inhibition of human DU145 cells at 10 uM relative to control; conditions: values are per cent of control; method in brief: as §1
[1] = Growth inhibition of human Hs 578T cells at 10 uM relative to control; conditions: values are per cent of control; method in brief: as §1
A549 = assay: Growth inhibition of human A549 cells at 10 uM relative to control; conditions: values are per cent of control; method in brief: as §1
M14 = assay: Growth inhibition of human M14 cells at 10 uM relative to control; conditions: values are per cent of control; method in brief: as §1
HL-60(TB) = assay: Growth inhibition of human HL-60(TB) cells at 10 uM relative to control; conditions: read-out: INH
Method in brief: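 Single-dose cell line screen run by the NCI (NIH) in its human cancer cell line panel, which includes the leukemia line HL-60(TB). Percent growth inhibition was calculated by comparison with untreated samples.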

UACC-257 = assay: Growth inhibition of human UACC257 cells at 10 uM relative to control; conditions: values are per cent of control; method in brief: as §2
SF-295 = assay: Growth inhibition of human SF295 cells at 10 uM relative to control; conditions: values are per cent of control; method in brief: as §1
Malme-3M = assay: Growth inhibition of human MALME-3M cells at 10 uM relative to control; conditions: values are per cent of control; method in brief: as §1
cells = conditions: Homo sapiens, Cancer cell lines
CCRF-CEM = assay: Growth inhibition of human CCRF-CEM cells at 10 uM relative to control; conditions: values are per cent of control; method in brief: as §1
MCF7 = assay: Growth inhibition of human MCF7 cells at 10 uM relative to control; conditions: values are per cent of control; method in brief: as §1
A498 = assay: Growth inhibition of human A498 cells at 10 uM relative to control; conditions: values are per cent of control; method in brief: as §1
NCI/ADR-RES = assay: Growth inhibition of human NCI/ADR-RES cells at 10 uM relative to control; conditions: values are per cent of control; method in brief: as §1
OVCAR-8 = assay: Growth inhibition of human OVCAR8 cells at 10 uM relative to control; conditions: values are per cent of control; method in brief: as §1
UACC-62 = assay: Growth inhibition of human UACC62 cells at 10 uM relative to control; conditions: values are per cent of control; method in brief: as §2
SW-620 = assay: Growth inhibition of human SW620 cells at 10 uM relative to control; conditions: values are per cent of control; method in brief: as §2
MDA-MB-435 = assay: Growth inhibition of human MDA-MB-435 cells at 10 uM relative to control; conditions: values are per cent of control; method in brief: as §1
SK-MEL-28 = assay: Growth inhibition of human SK-MEL-28 cells at 10 uM relative to control; conditions: values are per cent of control; method in brief: as §1
SK-MEL-5 = assay: Growth inhibition of human SK-MEL-5 cells at 10 uM relative to control; conditions: values are per cent of control; method in brief: as §1
HOP-62 = assay: Growth inhibition of human HOP62 cells at 10 uM relative to control; conditions: values are per cent of control; method in brief: as §1
NCI-H23 = assay: Growth inhibition of human NCI-H23 cells at 10 uM relative to control; conditions: values are per cent of control; method in brief: as §1
[2] = Growth inhibition of human RPMI8266 cells at 10 uM relative to control; conditions: values are per cent of control; method in brief: as §1
U-251 = assay: Growth inhibition of human U251 cells at 10 uM relative to control; conditions: values are per cent of control; method in brief: as §2
HCT-15 = assay: Growth inhibition of human HCT15 cells at 10 uM relative to control; conditions: values are per cent of control; method in brief: as §1
NCI-H226 = assay: Growth inhibition of human NCI-H226 cells at 10 uM relative to control; conditions: values are per cent of control; method in brief: as §1
UO-31 = assay: Growth inhibition of human UO31 cells at 10 uM relative to control; conditions: values are per cent of control; method in brief: as §2
OVCAR-4 = assay: Growth inhibition of human OVCAR4 cells at 10 uM relative to control; conditions: values are per cent of control; method in brief: as §1
PC-3 = assay: Growth inhibition of human PC3 cells at 10 uM relative to control; conditions: values are per cent of control; method in brief: as §1
COLO 205 = assay: Growth inhibition of human COLO205 cells at 10 uM relative to control; conditions: values are per cent of control; method in brief: as §1
SNB-19 = assay: Growth inhibition of human SNB19 cells at 10 uM relative to control; conditions: values are per cent of control; method in brief: as §1
786-0 = assay: Growth inhibition of human 786-0 cells at 10 uM relative to control; conditions: values are per cent of control; method in brief: as §1
KM12 = assay: Growth inhibition of human KM12 cells at 10 uM relative to control; conditions: values are per cent of control; method in brief: as §1
ACHN = assay: Growth inhibition of human ACHN cells at 10 uM relative to control; conditions: values are per cent of control; method in brief: as §1
SF-268 = assay: Growth inhibition of human SF268 cells at 10 uM relative to control; conditions: values are per cent of control; method in brief: as §1
NCI-H460 = assay: Growth inhibition of human NCI-H460 cells at 10 uM relative to control; conditions: values are per cent of control; method in brief: as §1
NCI-H522 = assay: Growth inhibition of human NCI-H522 cells at 10 uM relative to control; conditions: values are per cent of control; method in brief: as §1
MDA-MB-231 = assay: Growth inhibition of human MDA-MB-231 cells at 10 uM relative to control; conditions: values are per cent of control; method in brief: as §1

O=C(NO)c1cn(C/C=C/c2ccccc2)nn1
growth, % of control at 10 µM (HCC 2998): 105%
growth, % of control at 10 µM (SF-539): 135%
growth, % of control at 10 µM (CAKI-1): 95%
growth, % of control at 10 µM (IGROV-1): 89.4%
growth, % of control at 10 µM (SK-OV-3): 107%
growth, % of control at 10 µM (T47D): 97.8%
growth, % of control at 10 µM (SN12C): 95.3%
growth, % of control at 10 µM (SK-MEL-2): 95.7%
growth, % of control at 10 µM (BT-549): 107%
growth, % of control at 10 µM (K562): 119%
growth, % of control at 10 µM (OVCAR-3): 97.1%
growth, % of control at 10 µM (MOLT-4): 79.6%
growth, % of control at 10 µM (TK-10): 130%
growth, % of control at 10 µM (EKVX): 89.9%
growth, % of control at 10 µM (OVCAR-5): 104%
growth, % of control at 10 µM (LOX IMVI): 90.2%
growth, % of control at 10 µM (MDA-MB-468): 105%
growth, % of control at 10 µM (NCI-H322M): 109%
growth, % of control at 10 µM (HCT-116): 100%
growth, % of control at 10 µM (HT-29): 104%
growth, % of control at 10 µM (SNB-75): 79.8%
growth, % of control at 10 µM (DU-145): 167%
growth, % of control at 10 µM [1]: 95.5%
growth, % of control at 10 µM (A549): 107%
growth, % of control at 10 µM (M14): 106%
growth, % of control at 10 µM (HL-60(TB)): 94.5%
growth, % of control at 10 µM (UACC-257): 125%
growth, % of control at 10 µM (SF-295): 108%
growth, % of control at 10 µM (Malme-3M): 110%
inhibition at 10 µM (cells): > 95%
growth, % of control at 10 µM (CCRF-CEM): 61%
growth, % of control at 10 µM (MCF7): 122%
growth, % of control at 10 µM (A498): 95.2%
growth, % of control at 10 µM (NCI/ADR-RES): 107%
growth, % of control at 10 µM (OVCAR-8): 106%
growth, % of control at 10 µM (UACC-62): 102%
growth, % of control at 10 µM (SW-620): 98.4%
growth, % of control at 10 µM (MDA-MB-435): 103%
growth, % of control at 10 µM (SK-MEL-28): 104%
growth, % of control at 10 µM (SK-MEL-5): 148%
growth, % of control at 10 µM (HOP-62): 92.4%
growth, % of control at 10 µM (NCI-H23): 104%
growth, % of control at 10 µM [2]: 94.5%
growth, % of control at 10 µM (U-251): 90.1%
growth, % of control at 10 µM (HCT-15): 98.8%
growth, % of control at 10 µM (NCI-H226): 91.1%
growth, % of control at 10 µM (UO-31): 72.7%
growth, % of control at 10 µM (OVCAR-4): 94.3%
growth, % of control at 10 µM (PC-3): 77.6%
growth, % of control at 10 µM (COLO 205): 133%
growth, % of control at 10 µM (SNB-19): 94.9%
growth, % of control at 10 µM (786-0): 132%
growth, % of control at 10 µM (KM12): 104%
growth, % of control at 10 µM (ACHN): 101%
growth, % of control at 10 µM (SF-268): 92.8%
growth, % of control at 10 µM (NCI-H460): 131%
growth, % of control at 10 µM (NCI-H522): 92.5%
growth, % of control at 10 µM (MDA-MB-231): 96.1%
